The text below walks through data of ChEMBL document CHEMBL4725432, “Dethioacylation by Sirtuins 1-3: Considerations for Drug Design Using Mechanism-Based Sirtuin Inhibition” (ACS Med Chem Lett, 2020).

Data set [1] addresses T1, NAD-dependent protein deacetylase sirtuin-1 (Homo sapiens) (UniProt Q96EB6).
T1 sequence (whole entry): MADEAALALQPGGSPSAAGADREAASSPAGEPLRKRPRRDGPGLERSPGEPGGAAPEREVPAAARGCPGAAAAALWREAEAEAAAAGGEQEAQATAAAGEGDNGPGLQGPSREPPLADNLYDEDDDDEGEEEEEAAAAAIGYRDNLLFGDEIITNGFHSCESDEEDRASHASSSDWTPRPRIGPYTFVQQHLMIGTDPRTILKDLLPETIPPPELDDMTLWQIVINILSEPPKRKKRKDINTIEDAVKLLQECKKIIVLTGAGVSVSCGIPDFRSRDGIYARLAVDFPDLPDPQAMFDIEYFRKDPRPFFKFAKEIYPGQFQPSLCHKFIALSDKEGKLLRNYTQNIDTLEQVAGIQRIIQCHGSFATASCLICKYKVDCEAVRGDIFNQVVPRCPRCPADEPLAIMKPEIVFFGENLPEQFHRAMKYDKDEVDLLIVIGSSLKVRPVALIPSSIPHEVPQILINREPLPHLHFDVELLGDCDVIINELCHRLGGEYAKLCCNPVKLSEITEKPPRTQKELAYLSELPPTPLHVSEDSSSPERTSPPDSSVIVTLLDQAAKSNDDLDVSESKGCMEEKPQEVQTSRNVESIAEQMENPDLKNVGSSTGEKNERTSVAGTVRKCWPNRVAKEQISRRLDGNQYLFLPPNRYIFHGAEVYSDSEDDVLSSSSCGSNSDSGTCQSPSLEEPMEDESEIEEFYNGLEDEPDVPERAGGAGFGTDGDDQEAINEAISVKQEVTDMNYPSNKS
Briefly: Inhibition of human N-terminal GST-tagged SIRT1 (193 to 741 residues) expressed in Escherichia coli preincubated with NAD+ for 30 mins using Ac-Gln-Pro-Lys-Lys(Ac)-AMC (oxo-10) as substrate at 1 to 100 uM measured after 90 mins by fluorescence assay. The conditions noted are these: dose microM 1-100, time 120.0 min. The essentials:
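Recombinant SIRT1 (100 nM) preincubated 30 min with compound, either with or without NAD+ (500 μM), before the fluorogenic deacetylation read-out. Single-dose %-inhibition. Two independent experiments in duplicate, standard deviation.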

Data set [2] concerns the target T2, NAD-dependent protein deacetylase sirtuin-3, mitochondrial (Homo sapiens) (UniProt Q9NTG7).
T2 sequence (whole entry): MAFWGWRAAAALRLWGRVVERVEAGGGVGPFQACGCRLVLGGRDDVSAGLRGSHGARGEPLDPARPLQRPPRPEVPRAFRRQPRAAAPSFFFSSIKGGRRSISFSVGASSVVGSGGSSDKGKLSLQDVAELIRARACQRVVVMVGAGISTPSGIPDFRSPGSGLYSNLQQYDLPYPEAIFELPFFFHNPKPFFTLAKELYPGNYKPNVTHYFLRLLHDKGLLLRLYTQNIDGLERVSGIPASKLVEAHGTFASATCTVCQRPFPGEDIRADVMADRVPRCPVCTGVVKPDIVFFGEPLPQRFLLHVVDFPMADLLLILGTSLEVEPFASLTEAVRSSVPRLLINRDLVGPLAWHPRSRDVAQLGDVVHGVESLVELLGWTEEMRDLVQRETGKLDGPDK
Description: Inhibition of human recombinant N-terminal GST-tagged SIRT3 (102 to 399 residues) deacetylation activity in presence of substrate and NAD+ at 15 uM after 60 mins measured by reversed-phase UPLC-MS analysis relative to control.

Data set [3] concerns the target T3, NAD-dependent protein deacetylase sirtuin-1 (Homo sapiens, UniProt Q96EB6).
T3 sequence (Q96EB6 whole entry): T1 sequence (whole entry)
Description: Inhibition of human recombinant SIRT1 expressed in Escherichia coli in presence of acyl peptide acetyl-H3K9 as substrate incubated for 5 mins by HPLC analysis.

Data set [4] addresses T4, NAD-dependent protein deacetylase sirtuin-2 (Homo sapiens) (UniProt Q8IXJ6).
T4 sequence (whole entry): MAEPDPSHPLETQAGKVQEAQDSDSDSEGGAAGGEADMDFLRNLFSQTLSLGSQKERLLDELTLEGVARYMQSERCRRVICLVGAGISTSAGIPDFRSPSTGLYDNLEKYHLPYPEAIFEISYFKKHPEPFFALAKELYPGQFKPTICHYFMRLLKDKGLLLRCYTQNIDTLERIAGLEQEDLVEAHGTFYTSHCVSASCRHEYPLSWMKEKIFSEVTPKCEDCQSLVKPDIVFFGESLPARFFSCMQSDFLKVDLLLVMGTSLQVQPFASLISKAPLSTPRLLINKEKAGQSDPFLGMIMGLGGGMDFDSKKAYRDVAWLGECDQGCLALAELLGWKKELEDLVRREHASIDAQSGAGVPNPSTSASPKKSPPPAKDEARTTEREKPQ
Briefly: Inhibition of human recombinant SIRT2 expressed in Escherichia coli in presence of acyl peptide acetyl-H3K9 as substrate at 100 uM incubated for 5 mins by HPLC analysis relative to control.

In data set [5] the target is T2, NAD-dependent protein deacetylase sirtuin-3, mitochondrial (Homo sapiens). Briefly: Inhibition of human recombinant SIRT3 expressed in Escherichia coli BL21 in presence of acyl peptide acetyl-H3K9 as substrate at 100 uM incubated for […] mins by HPLC analysis relative to control. The conditions noted are these: time 5.0 min.
The target of data set [6] is T1, NAD-dependent protein deacetylase sirtuin-1 (Homo sapiens). Description: Inhibition of human recombinant N-terminal GST-tagged SIRT1 (193 to 741 residues) deacetylation activity in presence of substrate and NAD+ at 15 uM after 60 mins by reversed-phase UPLC-MS analysis relative to control.
Data set [7] shares this target. Briefly: Inhibition of human recombinant N-terminal GST-tagged SIRT1 (193 to 741 residues) deacetylation activity in presence of substrate and NAD+ at 15 uM after 15 mins by reversed-phase UPLC-MS analysis relative to control. The arrangement: scale not given: the % may be the effect or the level left.
Data set [8] concerns the target T4, NAD-dependent protein deacetylase sirtuin-2 (Homo sapiens). Briefly: Inhibition of human recombinant C-terminal His-tagged SIRT2 (50 to 356 residues) deacetylation activity in presence of substrate and NAD+ incubated for 60 mins measured after 90 mins by fluorescence assay. The essentials:
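Recombinant SIRT2 (100 nM or 250 nM) incubated with fluorogenic thioacyl or oxo lysine-AMC substrates plus NAD+. Deacylation read by fluorescence. Two independent experiments in duplicate, standard deviation.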

For data set [9] the target is unchanged. Description: Inhibition of human recombinant C-terminal His-tagged SIRT2 (50 to 356 residues) deacetylation activity in presence of substrate and NAD+ at 15 uM incubated 15 to 60 mins by reversed-phase UPLC-MS analysis. The conditions noted are these: time min 15-60.
A short description of data set [10]: Metabolic stability of compound in human serum assessed as half life incubated for >10 mins measured after 90 mins by HPLC analysis. Format: ADME, cell-free.
Data set [11] deals with T1, NAD-dependent protein deacetylase sirtuin-1 (Homo sapiens). Description: Inhibition of SIRT1 in HEK293 cells assessed as increase in p53 acetylation co-treated with TSA at 25 uM for 6 hrs by western blot analysis. The format is cell-based. The essentials:
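HEK293 cells exposed 6 h to compound at 25 μM together with TSA (1 μM). Whole-cell lysates immunoblotted for Ac-p53 (K382) and total p53. Ratio Ac-p53/p53 normalized to DMSO control. Two independent experiments in duplicate, SEM.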
(In general: Immunoblotting shows a protein as a band on a membrane.)

Data set [12] has the same target. Description: Inhibition of human recombinant N-terminal GST-tagged SIRT1 (193 to 741 residues) deacetylation activity in presence of substrate and NAD+ at 15 uM after 30 mins by reversed-phase UPLC-MS analysis relative to control.
Data set [13] has as its target T3, NAD-dependent protein deacetylase sirtuin-1. Briefly: Inhibition of human recombinant N-terminal GST-tagged SIRT1 (193 to 741 residues) expressed in Escherichia coli using Ac-Gln-Pro-Lys-Lys(Ac)-AMC (oxo-10) as substrate by fluorescence assay.
Data set [14] has as its target T5, NAD-dependent protein deacetylase sirtuin-2 (Homo sapiens, UniProt Q8IXJ6).
T5 sequence (Q8IXJ6 whole entry): T4 sequence (whole entry)
Description: Inhibition of human C-terminal His-tagged SIRT2 (50 to 356 residues) expressed in Escherichia coli using Ac-Gln-Pro-Lys-Lys(pro)-AMC (oxo-11) as substrate by fluorescence assay.

Data set [15] deals with T2, NAD-dependent protein deacetylase sirtuin-3, mitochondrial (Homo sapiens). Description: Inhibition of human N-terminal GST-tagged SIRT3 (102 to 399 residues) expressed in Escherichia coli using Ac-Gln-Pro-Lys-Lys(but)-AMC (oxo-12) as substrate at 100 uM by fluorescence assay relative to control.
The target in data set [16] is T1, NAD-dependent protein deacetylase sirtuin-1 (Homo sapiens). Description: Inhibition of human recombinant N-terminal GST-tagged SIRT1 (193 to 741 residues) deacetylation activity in presence of substrate and NAD+ at 15 uM after 15 to 60 mins by reversed-phase UPLC-MS analysis. The conditions noted are these: time min 15-60.
Data set [17] has the same target. Briefly: Inhibition of human N-terminal GST-tagged SIRT1 (193 to 741 residues) expressed in Escherichia coli preincubated without NAD+ for 30 mins using Ac-Gln-Pro-Lys-Lys(Ac)-AMC (oxo-10) as substrate at 1 to 100 uM measured after 90 mins by fluorescence assay. The conditions noted are these: dose microM 1-100, time 30.0 min.

Usually inhibition stands for the drop in the measured response relative to a control, in per cent. The IC50 is the concentration that inhibits the measured activity by half. The half-life is the time needed for the level to fall by half in the phase considered.

The source made the active and inactive calls. Residues, ends and D or L forms follow the SMILES beside them. *: point of attachment. Cbz = O=C(OCc1ccccc1)*; NHiPr = CC(C)N*

Regarding `CCCC(=S)NCCCC[C@H](NC(=O)OCc1ccccc1)C(=O)Nc1ccccc1`, the inhibition result in [1], in [2] and in data set [6] was “inactive” in each case. Further, the IC50 in [3] was 12 µM. In addition, the inhibition turned out to be 88% in data set [4] and 23% in [5].
As to `CC(=O)NCCCC[C@H](NC(=O)OCc1ccccc1)C(=O)N[C@@H](Cc1c[nH]c2ccccc12)C(=O)NC(C)C` (Cbz-Lys(Ac)-Trp-NHiPr), in [7], the Activity was > 80%. Further, the inhibition in [2] amounted to 54%. Also, the inhibition entry in [8] and in data set [9] was “inactive” each time.
For the compound `CC(=S)NCCCC[C@H](NC(=O)OCc1ccccc1)C(=O)N[C@@H](Cc1c[nH]c2ccccc12)C(=O)NC(C)C`, the inhibition result in data set [1] and in data set [11] was “Active” throughout. The inhibition result in [8] was “inactive”. Besides, in data set [10], the half-life is > 7 h. The inhibition in [12] amounted to 3%; in [6], 7%.
For `CCC(=S)NCCCC[C@H](NC(=O)OCc1ccccc1)C(=O)N[C@@H](Cc1c[nH]c2ccccc12)C(=O)NC(C)C`, the results for the IC50 in data set [13] and in [14] were 0.51 µM and 2.2 µM, respectively. In addition, the inhibition entry in data set [1], in data set [8] and in data set [17] was “inactive” throughout. For the same compound, the half-life in data set [10] is 7 h. In [15], this compound displayed an inhibition of 19%. Besides, the inhibition entry in data set [16] was “Active”.
